Screens deposited in PubChem BioAssay by The Scripps Research Institute Molecular Screening Center.
ARFGAP1 inhibitor – rat ARFGAP1 inhibition. Q62848. Arfgap1-stimulated ARF1 GTP hydrolysis, GDP FP detection. inhibition, % at 16.5 µM. 360,000 compounds, 0.26% hits;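 active = inhibition above a per-plate limit, mean inhibition of low control wells plus 3 SD, cut at about 25% in these data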;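 also: 0% = DMSO wells with enzyme and 100% = wells lacking Arfgap1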
Target sequence (Q62848 1-136 limits assumed): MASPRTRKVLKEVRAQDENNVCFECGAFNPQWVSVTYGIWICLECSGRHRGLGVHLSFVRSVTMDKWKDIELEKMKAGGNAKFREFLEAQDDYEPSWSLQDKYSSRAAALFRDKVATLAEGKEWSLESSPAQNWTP
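System: truncated rat Arfgap1 GAP domain / Medium: HEPES-based buffer, pH 7.5 / Also added: N-terminally truncated human ARF1-GTP substrate / Incubation: enzyme reaction 120 min at 25 °C after 20 min preincubation / Measured by: FP of antibody-bound GDP Alexa 633 tracer, ex 620/em 688 nm / Replicates: singlicate, each compound tested once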
Rin1 Abl inh – blocks binding of human Rin1 to Abl | AID 588664 | P00519+Q13671 | inhibition, % at 7.35 µM | TR-FRET Rin1/Abl binding, biochemical | 360,000 compounds, 0.4% hits; in the data active = inhibition above about 5%, passing the limit was not always enough
GalR3 antag – human GalR3 antagonism. HEK293 GalR3-CNG cAMP membrane potential fluorescence; galR3 body fused to GalR1 C-terminus. 360,000 compounds, 0.44% hits. inhibition, % at 3 µM. O60755. AID 651719;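 active = inhibition above the screen-wide average plus 3 SD, cut at about 13% in these data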;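 also: forskolin and galanin both at EC90 stimulate the cells; cAMP rise reported by CNG channel membrane potential dye signal; 0% = forskolin plus galanin with DMSO and 100% = forskolin alone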
Target sequence (O60755 1-299 limits assumed): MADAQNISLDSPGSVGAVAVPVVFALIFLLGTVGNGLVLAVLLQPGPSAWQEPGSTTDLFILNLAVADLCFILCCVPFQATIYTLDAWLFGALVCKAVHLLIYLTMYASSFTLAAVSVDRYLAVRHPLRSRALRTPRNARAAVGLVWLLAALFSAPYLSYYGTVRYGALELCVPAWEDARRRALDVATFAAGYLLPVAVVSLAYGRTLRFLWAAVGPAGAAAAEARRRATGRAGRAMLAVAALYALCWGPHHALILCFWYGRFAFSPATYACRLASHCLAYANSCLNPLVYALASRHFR
ASAP1 inh – ASAP1 ArfGAP inhibition; Q9ULH1; ASAP1-stimulated ARF1 GTP hydrolysis, GDP FP detection; inhibition, % at 16.5 µM; 360,000 compounds, 0.19% hits; in the data active = inhibition above about 25%;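 also: 0% = vehicle with enzyme and substrate and 100% = no enzyme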
ARFGAP1 confirm – confirmation of rat ARFGAP1 inhibitors; 890 compounds, 30% hits; shares compounds with ARFGAP1 inhibitor; inhibition, % at 16.5 µM; ARFGAP1-stimulated ARF1 GTP hydrolysis, GDP tracer FP;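 active = average inhibition over triplicates above the hit cutoff set in the earlier primary screen, cut at about 25% in these data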;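 also: 0% = Arfgap1 plus ARF1-GTP with DMSO and 100% = wells lacking Arfgap1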
* hit, by the source's call; / = no result given; + = active, no number. An excerpt weighted towards active compounds, which were near 1.2% of everything screened.

SMILES	ARFGAP1 inhibitor	Rin1 Abl inh	GalR3 antag	ASAP1 inh	ARFGAP1 confirm
O=C(NN=Cc1ccccc1O)C(=O)Nc1ccc(F)cc1	7	/	-8	-2	/
[O-]/C(=C(\C(=S)Nc1cccc2ccccc12)[n+]1ccccc1)c1ccc(Cl)s1	8	-3	-2	-3	/
CN(Cc1ccccc1)CC(O)COc1ccc(CNCCc2cccnc2)cc1 (stereo not given)	2	-1	6	0	/
COc1ccc2cc(C(=O)/C=C/c3cc(OC)c(O)c(OC)c3)ccc2c1	26*	3	1	14	13
N#C/C(=C\c1ccc(Oc2ccc(C(F)(F)F)cc2[N+](=O)[O-])cc1)c1nc2ccccc2[nH]1	25*	-2	5	15	10
Cn1c(=O)c2c(nc(SCc3cccnc3)n2Cc2ccccc2)n(C)c1=O	26*	2	8	-10	6
O=C(CCCc1ccccc1)N=C1SC2CS(=O)(=O)CC2N1c1ccccc1F (stereo not given)	29*	3	1	9	0
CCOc1ccc(/C=N/NC(=O)c2cc3c(OC)cccc3[nH]2)cc1	14	0	-11	3	/
CCCCCCCCN1C(=O)[C@@H](CC(=O)N2CCN(C(=O)C3CC3)CC2)C[C@@]2(C(=O)OC)C1=C[C@H](C(C)(C)C)O[C@@H]2C	10	/	0	1	/
CCOC(=O)Cn1c(=O)cc(C)c2cccc(C)c21	30*	0	-2	6	5
CCCCCc1c(C)nc(N2CCc3ccccc32)[nH]c1=O	26*	2	0	6	3
Fc1ccc(Cc2nnc(-c3cccs3)o2)cc1	-3	-2	1	7	/
CCN1CCN(Cc2ccc(NC(=O)c3ccc(C)c(NC(=O)c4ccc5n[nH]nc5c4)c3)cc2C(F)(F)F)CC1	6	-1	-6	-6	/
CC1(C)CC(=O)C=C(C#CC2CC2)C1	-5	/	-7	-5	/
COc1ccc(C)cc1-n1c(SCC(=O)NC2CC2)nc2ccccc2c1=O	6	0	-8	0	/
CCOc1ccc(S(=O)(=O)NCc2ccccn2)cc1	-2	-1	-1	-8	/
COc1cc(Cl)c(NC2=CC(=O)C(=O)c3ccccc32)c(OC)c1	28*	-5	-3	2	-1
COC(=O)[C@]12C[C@H](CC(=O)NCc3ccc(C)o3)C(=O)N(Cc3ccc4c(c3)OCO4)C1=C[C@H](C(C)(C)C)O[C@@H]2C	3	/	-8	-5	/
CC1=C[C@@H]2[C@H]3C(=O)N(Cc4ccccc4)C(=O)[C@H]3[C@@H]1[C@@H]1O[C@@]3(C(=O)N(C)c4ccccc43)C3=C(CCCC3=O)N21	11	/	-6	-13	/
COc1ccc(NC(=O)NCc2ccncc2)cc1	-7	0	-5	2	/
CC(=O)Nc1ccc(NC(=O)c2cccc(-c3cc4ccccc4oc3=O)c2)cc1	-8	-2	-8	1	/
COc1ccc(C(=O)N[C@H](C(=O)Nc2ccc(S(=O)(=O)N3CCOCC3)cc2)C(C)C)cc1	25*	-1	0	8	3
O/N=C\c1ccc2noc(-c3ccc(Cl)cc3)c2c1	25*	-3	-9	7	29*
COc1ccc(CNC(=O)C[C@@H]2C=C[C@@H](NS(=O)(=O)c3cccc(OC)c3)[C@@H](CO)O2)cc1	5	/	-2	-8	/
COc1ccc(-n2c(SCC(=O)Nc3nccs3)nc3sc4c(c3c2=O)CCN(C)C4)cc1	25*	-3	-3	9	27*
SMILES	ARFGAP1 inhibitor	Rin1 Abl inh	GalR3 antag	ASAP1 inh	ARFGAP1 confirm
O=C1N=C(N2CCOCC2)SC1=Cc1ccco1	7	-2	-6	-2	/
COc1ccc2nc(NC(=O)Cn3cnc4ccccc4c3=O)sc2c1	27*	-2	7	7	8
COC(=O)[C@@H](Cc1ccccc1)N[C@H](/C=C/c1ccccc1)[C@@H](O)Cc1ccccc1	21	/	-6	8	/
CCCCOC(=O)NC(NCC(O)c1ccccc1)(C(F)(F)F)C(F)(F)F (stereo not given)	31*	3	1	5	-6
C(=NNc1ccc2ccccc2n1)c1ccccn1	-6	-1	-6	7	/
Brc1ccc(-c2nnc3c4ccccc4nc(N4CCOCC4)n23)cc1	-3	-2	-4	-2	/
Clc1ccc2c(N/N=C/c3ccccc3Br)ccnc2c1	27*	3	-1	1	26*
Cc1ccc2nc(-c3ccco3)c(Cc3ccccc3C(F)(F)F)n2c1	8	/	-5	10	/
COc1cc(C(=O)O/N=C2\CCCc3c2ccc(OC)c3[N+](=O)[O-])cc(OC)c1OC	25*	1	-3	11	-7
CCN1CCN(c2ccc(S(=O)(=O)N3CCCCC3)cc2NC(=O)/C=C/c2ccc([N+](=O)[O-])cc2)CC1	42*	-1	1	29*	45*
C[C@H](CO)N1C[C@H](C)[C@@H](CN(C)C(=O)c2ccncc2)OCc2cn(nn2)CCCC1=O	7	/	0	7	/
O=C1CCN(Cl)C(=O)N1Cl	26*	/	2	8	2
Cc1cnc2nc(-c3ccccc3)ccc2c1	26*	2	-9	4	3
Cc1ccc(S(=O)(=O)NCCC(=O)Nc2cccc(S(=O)(=O)N3CCCC3)c2)cc1C	34*	1	-5	-2	2
CC(C)[C@H](NC(=O)c1ccc(Cl)c(Cl)c1)C(=O)N1CCC[C@H]1C(=O)NCCc1ccccc1Cl	-1	/	-6	7	/
Cc1cc(C)cc(NC(=O)C2(c3cccs3)CCOCC2)c1	11	-4	5	5	/
Cc1cc(F)ccc1N1CCC(N2CCN(CCC(C)C)C(CCO)C2)CC1 (stereo not given)	0	-9	-3	-4	/
COc1ccc(CN(C)C(=O)Cn2cnc(C(=O)Nc3ccc(C)c(C)c3)n2)cc1OC	29*	-2	-8	7	-2
COC(=O)[C@]12C[C@H](CC(=O)NCc3cccs3)C(=O)N(CCC3=CCCCC3)C1=C[C@H](COCc1ccccc1)O[C@@H]2C	16	/	-10	8	/
CC(=O)Nc1nonc1NC(C)=O	4	-2	-3	-5	/
CN(C)/C=C/C1=C([N+](=O)[O-])C(c2cccc([N+](=O)[O-])c2)NC(=O)N1 (stereo not given)	28*	1	-8	-3	4
COc1ccccc1OC(C)C(=O)Nc1nc(-c2ccc(S(=O)(=O)N3CCOCC3)cc2)cs1 (stereo not given)	7	-1	-4	-2	/
CC1(C(=O)NCc2ccccc2)Cc2c(-c3cccc(C(N)=O)c3)ccnc2O1 (stereo not given)	-10	3	4	-5	/
N#Cc1c(NC(=O)C2CC(c3c(F)cccc3Cl)=NO2)sc2c1CCC2 (stereo not given)	35*	-1	-9	4	56*
CN1CCCCC(NC(=O)C23CC4CC(CC(C4)C2)C3)C1=O (stereo not given)	-11	/	0	5	/
c1ccc2c(c1)COc1c3ncccc3nn1-2	+	-4	-6	2	-2
